Measured values: ChEMBL document CHEMBL1154191, “Evaluation of spirocyclic 3-(3-fluoropropyl)-2-benzofurans as sigma1 receptor ligands for neuroimaging with positron emission tomography” (J Med Chem, 2009)

Legend:
Heart = assay: Biodistribution in CD1 mouse heart assessed per gram of wet tissue at 400 to 600 kBq, iv after 60 mins post-injection by gamma counting in presence of 1 mg/kg, ip sigma 1/sigma 2 receptor antagonist haloperidol treated before compound addition; type: organism-based; parameters: dose 1 mg/kg, route intravenous; conditions: in vivo, 1 h
Summary of the method: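 Blocking arm in fasted female CD-1 mice (n=5). […] Animals were killed at 60 min post-injection, and organs were weighed and γ-counted as % ID/g wet tissue. Percent change was taken against the 60 min control group, with two-tailed unpaired Student's t test.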

Femur = assay: Biodistribution in CD1 mouse femur assessed per gram of wet tissue at 400 to 600 kBq, iv after 30 mins post-injection by gamma counting; type: ADME, organism-based; conditions: in vivo, 0.5 h
Summary of the method: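 Female CD-1 mice (~8-12 weeks, 20-28 g) were fasted 24 h with free water. Conscious mice got 400-600 kBq [¹⁸F] tracer in saline by tail vein. At 5, 30, 60 or 120 min (n=4-5 per time) they were anesthetized, blood and urine sampled, then killed by cervical dislocation. Organs were weighed and γ-counted, giving % ID/g wet tissue.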

## [18F]CCCC1OC2(CCN(Cc3ccccc3)CC2)c2ccccc21 (configuration not stated)
Heart
  Drug uptake: 1.09 %ID
Femur
  Drug uptake: 3.79 %ID
